The values that follow come from the M2OR odorant receptor database.

Common to all, as to conditions: stereoisomer not certain
The target in one assay is T1, UniProt L7MU75.
T1 sequence (whole entry): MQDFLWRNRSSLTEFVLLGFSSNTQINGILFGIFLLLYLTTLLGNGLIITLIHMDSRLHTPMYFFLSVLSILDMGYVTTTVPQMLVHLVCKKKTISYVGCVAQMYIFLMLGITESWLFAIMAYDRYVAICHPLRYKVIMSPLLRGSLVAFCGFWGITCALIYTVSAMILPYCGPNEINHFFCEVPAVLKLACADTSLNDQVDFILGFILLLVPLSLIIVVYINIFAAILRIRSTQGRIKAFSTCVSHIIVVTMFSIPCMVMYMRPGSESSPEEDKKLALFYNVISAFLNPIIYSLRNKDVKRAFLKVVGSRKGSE
Summed up: (§1)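 Assay methods differ from source to source, frequently being transient luciferase assays in mammalian cell lines. For each receptor–molecule pair, the label responsive (active) applies when the original authors judged the measured signal statistically different from baseline, and non-responsive (inactive) applies otherwise.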

Another assay deals with T2, UniProt L7N210.
T2 sequence (whole entry): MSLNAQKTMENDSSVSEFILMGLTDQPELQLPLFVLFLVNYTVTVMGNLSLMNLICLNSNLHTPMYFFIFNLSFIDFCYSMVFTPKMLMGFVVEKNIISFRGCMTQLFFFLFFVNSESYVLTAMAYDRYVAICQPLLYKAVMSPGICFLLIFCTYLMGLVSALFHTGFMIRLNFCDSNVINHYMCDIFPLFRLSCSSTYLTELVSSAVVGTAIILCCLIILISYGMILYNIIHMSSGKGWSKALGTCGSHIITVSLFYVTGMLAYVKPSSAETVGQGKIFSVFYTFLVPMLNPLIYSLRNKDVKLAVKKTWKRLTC
Summed up:
as §1

The target in a further assay is T3, UniProt Q3KPB0.
T3 sequence (whole entry): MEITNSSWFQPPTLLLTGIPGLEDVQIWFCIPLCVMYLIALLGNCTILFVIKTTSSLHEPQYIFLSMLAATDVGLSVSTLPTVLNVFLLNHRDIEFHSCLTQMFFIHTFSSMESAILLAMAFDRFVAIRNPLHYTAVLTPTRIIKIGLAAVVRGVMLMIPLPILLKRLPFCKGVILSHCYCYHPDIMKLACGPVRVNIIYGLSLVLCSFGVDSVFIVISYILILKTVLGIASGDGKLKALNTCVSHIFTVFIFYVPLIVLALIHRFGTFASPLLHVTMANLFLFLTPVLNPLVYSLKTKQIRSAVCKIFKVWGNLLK
In a few lines:
as §1

Another assay has as its target T4, UniProt Q3U0P3.
T4 sequence (whole entry): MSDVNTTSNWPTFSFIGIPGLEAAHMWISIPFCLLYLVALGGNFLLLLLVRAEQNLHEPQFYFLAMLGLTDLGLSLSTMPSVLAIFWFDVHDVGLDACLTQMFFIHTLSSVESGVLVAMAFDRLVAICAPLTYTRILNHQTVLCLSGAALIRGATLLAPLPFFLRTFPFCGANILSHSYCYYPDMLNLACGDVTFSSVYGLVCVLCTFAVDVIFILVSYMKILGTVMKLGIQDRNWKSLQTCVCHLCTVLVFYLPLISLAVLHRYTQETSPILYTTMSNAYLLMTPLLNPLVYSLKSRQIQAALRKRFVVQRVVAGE
In a few lines:
as §1

In a further assay the target is T5, UniProt Q7TQU8.
T5 sequence (whole entry): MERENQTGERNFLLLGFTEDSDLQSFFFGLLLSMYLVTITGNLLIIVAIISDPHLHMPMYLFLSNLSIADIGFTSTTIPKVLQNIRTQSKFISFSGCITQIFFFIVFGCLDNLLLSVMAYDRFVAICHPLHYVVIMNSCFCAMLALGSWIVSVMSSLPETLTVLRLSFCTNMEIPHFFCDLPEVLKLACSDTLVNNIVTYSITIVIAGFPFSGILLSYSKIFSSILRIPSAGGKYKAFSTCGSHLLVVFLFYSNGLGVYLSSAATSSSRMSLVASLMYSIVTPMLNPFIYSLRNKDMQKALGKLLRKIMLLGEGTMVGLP
In a few lines: as §1

The target in the next assay is T6, UniProt Q7TR79.
T6 sequence (whole entry): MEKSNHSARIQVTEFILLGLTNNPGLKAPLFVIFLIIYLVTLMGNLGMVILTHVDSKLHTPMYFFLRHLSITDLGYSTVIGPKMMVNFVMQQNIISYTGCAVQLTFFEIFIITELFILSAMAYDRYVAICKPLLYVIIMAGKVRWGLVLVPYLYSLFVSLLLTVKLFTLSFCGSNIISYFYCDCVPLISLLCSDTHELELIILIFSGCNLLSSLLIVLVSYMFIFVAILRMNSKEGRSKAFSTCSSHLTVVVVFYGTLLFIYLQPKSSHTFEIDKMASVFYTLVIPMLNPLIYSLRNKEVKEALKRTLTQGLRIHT
In a few lines: as §1

The next assay has as its target T7, UniProt Q7TRM0.
T7 sequence (whole entry): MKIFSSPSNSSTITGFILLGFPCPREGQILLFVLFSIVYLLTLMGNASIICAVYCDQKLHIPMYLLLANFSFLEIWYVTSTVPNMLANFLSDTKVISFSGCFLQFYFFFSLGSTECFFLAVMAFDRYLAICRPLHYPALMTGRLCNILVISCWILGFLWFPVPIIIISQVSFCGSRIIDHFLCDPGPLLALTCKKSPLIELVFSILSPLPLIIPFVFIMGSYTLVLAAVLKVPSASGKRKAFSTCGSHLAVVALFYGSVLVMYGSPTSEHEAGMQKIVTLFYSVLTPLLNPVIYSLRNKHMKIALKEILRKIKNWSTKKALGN
In a few lines: as §1

In a further assay the target is T8, UniProt Q7TRN9.
T8 sequence (whole entry): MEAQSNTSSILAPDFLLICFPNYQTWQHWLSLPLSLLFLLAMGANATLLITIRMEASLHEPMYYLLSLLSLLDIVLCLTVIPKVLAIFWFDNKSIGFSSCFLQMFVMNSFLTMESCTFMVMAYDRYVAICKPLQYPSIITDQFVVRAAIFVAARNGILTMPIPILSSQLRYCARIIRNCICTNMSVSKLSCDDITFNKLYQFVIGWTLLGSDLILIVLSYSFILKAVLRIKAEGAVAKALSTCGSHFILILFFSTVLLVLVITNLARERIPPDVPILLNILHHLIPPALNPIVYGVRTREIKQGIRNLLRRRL
In a few lines: as §1

The next assay has as its target T9, UniProt L7N0P5.
T9 sequence (whole entry): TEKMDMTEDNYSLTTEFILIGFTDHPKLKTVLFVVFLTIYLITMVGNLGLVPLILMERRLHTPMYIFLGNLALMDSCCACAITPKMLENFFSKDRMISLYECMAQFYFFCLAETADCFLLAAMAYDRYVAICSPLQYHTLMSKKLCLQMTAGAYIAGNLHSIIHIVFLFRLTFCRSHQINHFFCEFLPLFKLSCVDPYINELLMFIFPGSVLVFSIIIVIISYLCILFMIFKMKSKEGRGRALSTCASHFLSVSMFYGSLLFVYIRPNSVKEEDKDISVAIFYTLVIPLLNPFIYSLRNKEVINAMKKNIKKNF
In a few lines:
as §1

The target of another assay is T10, UniProt Q7TQV4.
T10 sequence (whole entry): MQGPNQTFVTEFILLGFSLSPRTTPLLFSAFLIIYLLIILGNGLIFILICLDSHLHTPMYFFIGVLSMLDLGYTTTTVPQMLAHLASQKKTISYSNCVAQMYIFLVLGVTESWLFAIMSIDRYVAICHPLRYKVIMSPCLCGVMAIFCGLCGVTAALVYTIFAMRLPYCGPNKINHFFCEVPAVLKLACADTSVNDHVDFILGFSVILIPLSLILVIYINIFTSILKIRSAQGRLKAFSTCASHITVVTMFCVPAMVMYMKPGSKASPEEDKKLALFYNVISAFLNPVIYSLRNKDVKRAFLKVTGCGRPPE
In a few lines: as §1

The target of another assay is T11, UniProt Q7TR71.
T11 sequence (whole entry): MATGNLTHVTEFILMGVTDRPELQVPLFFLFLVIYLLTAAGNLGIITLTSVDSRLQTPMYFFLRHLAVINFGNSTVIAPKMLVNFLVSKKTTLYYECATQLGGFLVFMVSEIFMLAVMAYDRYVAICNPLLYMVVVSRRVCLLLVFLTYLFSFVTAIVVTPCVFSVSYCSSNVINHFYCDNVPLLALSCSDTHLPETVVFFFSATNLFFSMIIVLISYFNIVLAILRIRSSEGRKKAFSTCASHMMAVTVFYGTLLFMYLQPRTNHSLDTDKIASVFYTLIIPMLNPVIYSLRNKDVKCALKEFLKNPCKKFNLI
Summed up: as §1

In a further assay the target is T12, UniProt Q7TRA3.
T12 sequence (whole entry): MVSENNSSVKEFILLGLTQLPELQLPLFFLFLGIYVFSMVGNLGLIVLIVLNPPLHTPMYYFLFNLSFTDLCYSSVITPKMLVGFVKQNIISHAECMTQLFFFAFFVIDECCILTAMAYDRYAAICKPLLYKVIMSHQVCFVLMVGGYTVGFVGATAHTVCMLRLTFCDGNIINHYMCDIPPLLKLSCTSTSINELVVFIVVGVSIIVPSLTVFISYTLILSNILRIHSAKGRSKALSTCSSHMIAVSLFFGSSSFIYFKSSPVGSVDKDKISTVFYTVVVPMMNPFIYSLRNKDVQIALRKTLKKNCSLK
Summed up:
as §1

In the next assay the target is T13, UniProt Q7TRE4.
T13 sequence (whole entry): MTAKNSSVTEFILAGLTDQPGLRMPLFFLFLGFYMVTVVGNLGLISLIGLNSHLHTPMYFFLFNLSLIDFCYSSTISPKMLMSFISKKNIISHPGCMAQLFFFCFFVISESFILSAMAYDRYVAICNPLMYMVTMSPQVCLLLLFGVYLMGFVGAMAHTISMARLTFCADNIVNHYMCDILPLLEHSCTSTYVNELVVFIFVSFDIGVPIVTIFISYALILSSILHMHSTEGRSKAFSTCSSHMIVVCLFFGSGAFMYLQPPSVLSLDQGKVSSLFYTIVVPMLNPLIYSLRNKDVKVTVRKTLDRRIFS
Summed up: as §1

The target of the next assay is UniProt L7N1Y8. Summed up: as §1
UniProt L7N1Y8, sequence (L7N1Y8 as listed by the source): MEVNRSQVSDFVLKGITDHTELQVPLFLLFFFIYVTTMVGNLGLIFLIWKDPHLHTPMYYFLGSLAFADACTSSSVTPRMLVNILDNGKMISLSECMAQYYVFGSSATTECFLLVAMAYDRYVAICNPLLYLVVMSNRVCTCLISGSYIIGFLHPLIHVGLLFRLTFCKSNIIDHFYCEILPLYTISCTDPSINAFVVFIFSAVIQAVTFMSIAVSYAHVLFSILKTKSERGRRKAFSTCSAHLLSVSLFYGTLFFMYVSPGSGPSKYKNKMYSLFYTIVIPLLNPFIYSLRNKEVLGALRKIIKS
The target of another assay is UniProt Q7TR75. Summed up:
as §1

A further assay addresses T14, UniProt Q7TRA1.
T14 sequence (whole entry): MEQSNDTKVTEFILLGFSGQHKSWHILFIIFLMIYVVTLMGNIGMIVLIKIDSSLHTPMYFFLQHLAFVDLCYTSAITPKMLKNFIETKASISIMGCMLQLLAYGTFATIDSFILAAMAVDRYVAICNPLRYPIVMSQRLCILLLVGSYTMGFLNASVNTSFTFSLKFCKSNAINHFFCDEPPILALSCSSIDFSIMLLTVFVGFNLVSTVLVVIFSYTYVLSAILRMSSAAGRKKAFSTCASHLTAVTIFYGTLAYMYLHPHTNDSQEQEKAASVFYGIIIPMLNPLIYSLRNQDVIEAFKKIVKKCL
Summed up:
as §1

The target in the next assay is T15, UniProt Q7TRA2.
T15 sequence (whole entry): T14 sequence (whole entry) with S18A, I86T, I94F, M95I, S112C, V208L, T219I, V221I, V305A
Summed up: as §1

The target of the next assay is UniProt Q7TRB8. Summed up: as §1
UniProt Q7TRB8, sequence (Q7TRB8 as listed by the source): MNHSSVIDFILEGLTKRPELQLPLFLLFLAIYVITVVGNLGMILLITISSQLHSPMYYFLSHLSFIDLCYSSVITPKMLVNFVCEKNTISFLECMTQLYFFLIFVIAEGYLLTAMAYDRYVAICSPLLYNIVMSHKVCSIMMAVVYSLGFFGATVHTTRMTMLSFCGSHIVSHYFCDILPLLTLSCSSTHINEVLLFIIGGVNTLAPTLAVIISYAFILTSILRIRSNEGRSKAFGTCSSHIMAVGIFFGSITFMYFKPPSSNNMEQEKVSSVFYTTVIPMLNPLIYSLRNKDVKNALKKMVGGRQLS

Molecules are shown by their SMILES. Substitutions are numbered along the chain they refer to.

UniProt Q7TR75, sequence (Q7TR75 as listed by the source): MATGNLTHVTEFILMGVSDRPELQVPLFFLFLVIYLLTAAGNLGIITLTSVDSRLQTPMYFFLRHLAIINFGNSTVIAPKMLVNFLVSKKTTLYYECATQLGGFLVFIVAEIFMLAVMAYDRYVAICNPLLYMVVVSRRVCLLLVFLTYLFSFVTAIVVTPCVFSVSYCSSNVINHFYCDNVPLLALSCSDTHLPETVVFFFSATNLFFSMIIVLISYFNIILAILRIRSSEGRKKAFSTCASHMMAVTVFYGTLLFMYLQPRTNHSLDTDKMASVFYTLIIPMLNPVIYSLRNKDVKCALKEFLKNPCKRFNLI

As for `O=C([O-])CCCCCCCC(=O)[O-].[H+].[H+]`, the “odorant receptor agonist call” value in the assay with UniProt L7MU75, with UniProt L7N210, in the assay with UniProt Q3KPB0, with UniProt Q3U0P3, with UniProt Q7TQU8 and with UniProt Q7TR79 was “inactive” in each case. Besides, the “odorant receptor agonist call” value with UniProt Q7TRM0 and with UniProt Q7TRN9 was “inactive” throughout.

For `CCc1cnc(C)c(C)n1`, the “odorant receptor agonist call” value in the assay with UniProt L7N0P5 was “inactive”.

On to `O=C(O)CCCCCC(=O)O`, for which the “odorant receptor agonist call” value in the assay with UniProt Q7TRM0 and with UniProt Q7TRN9 was “inactive” throughout.

As for `O=C1Cc2ccccc2O1`, the “odorant receptor agonist call” value in the assay with UniProt L7N210, with UniProt Q3KPB0, in the assay with UniProt Q3U0P3, with UniProt Q7TQU8, with UniProt Q7TR71 and with UniProt Q7TR79 was “inactive” in each case. Also, the “odorant receptor agonist call” value with UniProt Q7TRA3 and with UniProt Q7TRE4 was “inactive” throughout. Further, in the assay with UniProt Q7TQV4, the “odorant receptor agonist call” value is “active”.

With `CCC(C(=O)O)c1ccccc1` (stereo not given), the “odorant receptor agonist call” value in the assay with UniProt L7MU75, with UniProt L7N210, in the assay with UniProt Q7TQV4, with UniProt Q7TR71, with UniProt Q7TRA3 and with UniProt Q7TRE4 was “inactive” in each case.

On to `CC1=NC(C)C(C)S1` (stereo not given), for which, in the assay with UniProt L7N0P5, the “odorant receptor agonist call” value was “active”.

In the case of `Cc1cnccn1`, the “odorant receptor agonist call” value with UniProt L7N0P5 is “active”.

As to `COC1=C(C)OC(C)C1=O` (stereo not given), the “odorant receptor agonist call” value in the assay with UniProt L7N0P5 was “inactive”.

Take `COc1nccnc1CC(C)C`: the “odorant receptor agonist call” value in the assay with UniProt L7N0P5 was “active”.

Consider `O=C1CCOc2ccccc21`, for which the “odorant receptor agonist call” value in the assay with UniProt L7N1Y8, with UniProt L7N210, with UniProt Q7TR71, with UniProt Q7TR75 and with UniProt Q7TRA3 was “active” each time. The “odorant receptor agonist call” value in the assay with UniProt Q3KPB0, with UniProt Q3U0P3, with UniProt Q7TQU8, in the assay with UniProt Q7TQV4, with UniProt Q7TR79 and with UniProt Q7TRA1 was “inactive” each time. Also, the “odorant receptor agonist call” value in the assay with UniProt Q7TRA2, in the assay with UniProt Q7TRB8 and with UniProt Q7TRE4 was “inactive” each time.

Consider `Cc1cncc(C)n1`, for which, in the assay with UniProt L7N0P5, the “odorant receptor agonist call” value was “active”.
